In ChEMBL document CHEMBL4619805, “Structural Analysis of VDR Complex with ZK168281 Antagonist” (J Med Chem, 2020):
The source made the active and inactive calls. The rule behind the calls is not given here.

Legend:
[1] = target: T1, Vitamin D3 receptor A (Danio rerio) (UniProt Q9PTN2); test: Binding affinity to zebrafish VDR LBD assessed as stabilization of structural elements forming LBP at 10 fold excess compound concentration by HDX-MS analysis
T1 sequence (whole entry): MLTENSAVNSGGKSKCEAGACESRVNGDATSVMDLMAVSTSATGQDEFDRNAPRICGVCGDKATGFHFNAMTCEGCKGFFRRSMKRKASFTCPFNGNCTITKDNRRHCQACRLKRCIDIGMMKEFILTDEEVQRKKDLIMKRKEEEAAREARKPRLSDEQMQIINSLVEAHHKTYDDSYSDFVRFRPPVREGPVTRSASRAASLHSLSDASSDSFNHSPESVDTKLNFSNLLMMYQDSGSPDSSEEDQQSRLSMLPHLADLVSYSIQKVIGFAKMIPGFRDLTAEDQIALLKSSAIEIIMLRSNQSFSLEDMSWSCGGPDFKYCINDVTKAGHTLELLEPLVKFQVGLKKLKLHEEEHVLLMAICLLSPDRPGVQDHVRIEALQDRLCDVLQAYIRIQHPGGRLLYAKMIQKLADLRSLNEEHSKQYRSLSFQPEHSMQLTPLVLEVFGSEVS
Outline: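 zVDR LBD (10 µM) incubated 30 min at room temperature with ten-fold ligand excess, ethanol as control. D₂O exchange for 60, 180, 600 or 1800 s in 50 mM Tris pH 8.0, 50 mM NaCl, 2% glycerol, 1 mM TCEP. Quench with 3 M urea/0.1% TFA, then pepsin column digestion and UPLC-MS. Back-exchange corrected using a fully deuterated sample. Triplicate reactions.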

[2] = target: T1, Vitamin D3 receptor A (Danio rerio); test: Binding affinity to H10 region (416 to 426 residues) of zebrafish VDR LBD assessed as stabilization of structural elements at 10 fold excess compound concentration in presence of SRC1 NR2 coactivator peptide measured at 3 and 10 mins by HDX-MS analysis
Outline: (§1)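 Deuterium exchange ran for 60, 180, 600 or 1800 s in D₂O buffer (50 mM Tris pH 8.0, 50 mM NaCl, 2% glycerol, 1 mM TCEP). Quench with urea/TFA, then online pepsin digestion and UPLC-MS. Uptake corrected for back exchange against a fully deuterated control. Triplicates.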

[3] = target: T1, Vitamin D3 receptor A (Danio rerio); test: Binding affinity to H12 region of zebrafish VDR LBD assessed as stabilization of structural elements forming LBP at 10 fold excess compound concentration by HDX-MS analysis
Outline: (§2)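 zVDR LBD (residues 156–453, 10 µM) preincubated 30 min at room temperature with tenfold ligand excess (ethanol control). D2O exchange in 50 mM Tris pH 8.0, 50 mM NaCl, 2% glycerol, 1 mM TCEP for 60–1800 s. Quench with urea/TFA, online pepsin digest, UPLC-MS. Back-exchange corrected against fully deuterated sample; triplicates.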

[4] = target: T1, Vitamin D3 receptor A (Danio rerio); test: Binding affinity to H12 region (440 to 445 residues) of zebrafish VDR LBD assessed as stabilization of structural elements by measuring increase in protection at 10 fold excess compound concentration in presence of SRC1 NR2 coactivator peptide measured at 1 mins by HDX-MS analysis; outline: as §1
[5] = target: T1, Vitamin D3 receptor A (Danio rerio); test: Binding affinity to H2 region of zebrafish VDR LBD assessed as stabilization of structural elements forming LBP at 10 fold excess compound concentration by HDX-MS analysis; outline: as §2
[6] = target: T2, Vitamin D3 receptor (Homo sapiens) (UniProt P11473); test: Antagonist activity at human VDR expressed in HEK293 EBNA cells co-expressing CYP24A1 promoter region assessed as reduction in 1,25D3-induced receptor activation at 0.1 to 1000 nM incubated for 18 hrs by luciferase reporter gene assay relative to control; type: cell-based; parameters: scale not given: the % may be the effect or the level left
T2 sequence (whole entry): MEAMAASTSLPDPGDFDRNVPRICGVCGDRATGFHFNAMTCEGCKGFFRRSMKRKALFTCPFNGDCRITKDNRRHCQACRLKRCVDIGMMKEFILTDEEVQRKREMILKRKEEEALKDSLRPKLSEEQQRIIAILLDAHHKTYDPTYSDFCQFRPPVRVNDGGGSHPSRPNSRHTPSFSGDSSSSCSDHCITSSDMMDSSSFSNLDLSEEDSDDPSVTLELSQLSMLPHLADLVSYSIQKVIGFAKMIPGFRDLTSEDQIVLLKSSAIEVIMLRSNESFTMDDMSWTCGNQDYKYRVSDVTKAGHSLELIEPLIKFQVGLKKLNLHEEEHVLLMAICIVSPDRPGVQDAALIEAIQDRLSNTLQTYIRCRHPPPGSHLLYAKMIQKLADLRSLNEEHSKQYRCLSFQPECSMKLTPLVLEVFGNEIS
Outline: (§3)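 HEK293 EBNA cells, in 5% charcoal-treated FCS for 48 h, co-transfected by jetPEI with full-length hVDR, firefly luciferase under the human CYP24A1 proximal promoter (-414 to -64), and Renilla. 6 h later, 10 nM 1,25D3 ± compound (0.1–1000 nM) added for 18 h. Lysate luciferase normalized to Renilla; triplicate, mean ± SD.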

[7] = target: T1, Vitamin D3 receptor A (Danio rerio); test: Binding affinity to H6 to H7 region (322 to 344 residues) of zebrafish VDR LBD assessed as stabilization of structural elements by measuring increase in protection at 10 fold excess compound concentration in presence of SRC1 NR2 coactivator peptide measured at 1 mins by HDX-MS analysis
Outline: (§4)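 Deuterium exchange at pH 8.0 for 60, 180, 600 or 1800 s. Quench, pepsin digestion, UPLC-MS. Per-residue deuteration corrected to a fully deuterated control; triplicates.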

[8] = target: T1, Vitamin D3 receptor A (Danio rerio); test: Binding affinity to H5 region (290 to 297 residues) of zebrafish VDR LBD assessed as destabilization of structural elements by measuring deprotection at 10 fold excess compound concentration in presence of SRC1 NR2 coactivator peptide measured at 1 mins by HDX-MS analysis relative to 1,25D3
[9] = target: T1, Vitamin D3 receptor A (Danio rerio); test: Binding affinity to H3 region (253 to 267 residues) of zebrafish VDR LBD assessed as stabilization of structural elements by measuring increase in protection at 10 fold excess compound concentration in presence of SRC1 NR2 coactivator peptide measured at 1 mins by HDX-MS analysis; outline: as §4
[10] = target: T1, Vitamin D3 receptor A (Danio rerio); test: Antagonist activity at full-length zebrafish VDR expressed in rat IEC18 cells co-expressing CYP24A1 promoter region assessed as reduction in 1,25D3-induced receptor activation at 1 to 1000 nM incubated for 24 hrs by luciferase reporter gene assay
[11] = target: T1, Vitamin D3 receptor A (Danio rerio); test: Binding affinity to H12 region of zebrafish VDR LBD assessed as stabilization of structural elements at 10 fold excess compound concentration in presence of SRC1 NR2 coactivator peptide by HDX-MS analysis; outline: as §4
[12] = target: T1, Vitamin D3 receptor A (Danio rerio); test: Binding affinity to H3 and H7 region of zebrafish VDR LBD assessed as stabilization of structural elements by measuring increase in protection at 10 fold excess compound concentration in presence of SRC1 NR2 coactivator peptide measured at 1 mins by HDX-MS analysis; outline: as §4
[13] = target: T1, Vitamin D3 receptor A (Danio rerio); test: Binding affinity to H1 region of zebrafish VDR LBD assessed as stabilization of structural elements forming LBP at 10 fold excess compound concentration by HDX-MS analysis; outline: as §2
[14] = target: T1, Vitamin D3 receptor A (Danio rerio); test: Binding affinity to H10 to H11 region (416 to 437 residues) of zebrafish VDR LBD assessed as stabilization of structural elements by measuring increase in protection at 10 fold excess compound concentration in presence of SRC1 NR2 coactivator peptide measured at 1 mins by HDX-MS analysis; outline: as §4
[15] = target: T2, Vitamin D3 receptor (Homo sapiens); test: Antagonist activity at human VDR expressed in HEK293 EBNA cells co-expressing CYP24A1 promoter region assessed as reduction in 1,25D3-induced receptor activation at 0.1 to 1000 nM incubated for 18 hrs by luciferase reporter gene assay; type: cell-based; outline: as §3

| Activity [1] | Activity [2] | Activity [3] | Activity [4] | Activity [5] | Activity [6] | Activity [7] | Activity [8] | Activity [9] | inhibition [10] | Activity [11] | Activity [12] | Activity [13] | Activity [14] | inhibition [15] | SMILES |
| --- | --- | --- | --- | --- | --- | --- | --- | --- | --- | --- | --- | --- | --- | --- | --- |
| Active | Active | inactive | 30 to 40% | – | – | – | – | – | – | – | – | – | – | – | C=C1/C(=C\C=C2/CCC[C@]3(C)[C@@H]([C@H](C)CCCC(C)(C)O)CC[C@@H]23)C[C@@H](O)C[C@@H]1O |
| – | – | inactive | – | Active | < 60% | Active | > 30% | Active | Active | inactive | < 80% | Active | Active | Dose-dependent effect | C=C1/C(=C\C=C2/CCC[C@]3(C)[C@@H]([C@H](C)/C=C/[C@@H](O)C4(/C=C/C(=O)OCC)CC4)CC[C@@H]23)C[C@@H](O)C[C@@H]1O |
